# Measurements: ChEMBL document CHEMBL6078712, “Triterpenoid phthalimides as selective anti-cancer agents targeting mitochondrial apoptosis” (Eur J Med Chem, 2025)
# Active and inactive are the calls of the source. The rule behind the calls is not given here.
# Experiments:
# [1] = tested on: Mitochondrial membrane; assay: Induction of mitochondrial membrane potential depolarization in human CCRF-CEM cells assessed as fold increase in fluorescence intensity incubated for 24 hrs by JC-1 staining based flow cytometry; format: cell membranes
# [2] = tested on: CCRF-CEM; assay: Induction of cell cycle arrest in human CCRF-CEM cells assessed as downregulation of Cyclin A expression at 5 times IC50 incubated for 24 hrs by Western blotting analysis; format: functional, cell-based
# Procedure, shortened: (§1)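 30 µg protein per lane on SDS-PAGE, transferred to nitrocellulose, blocked in 5 % BSA/TBS-Tween. Primary antibodies overnight at 4 °C (Akt, P-Akt Ser473, STAT-3, caspase-3, PARP, cyclin D, cyclin A, Bcl-xL, Bak, Bid, Bim), then HRP secondary and ECL detection. GAPDH as loading control.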
# [3] = tested on: CCRF-CEM; assay: Induction of apoptosis in human CCRF-CEM cells assessed as necrotic cells at 5 times IC50 incubated for 24 hrs by Annexin V-FITC and PI staining based flow cytometric analysis (reference value: 0.4 %); format: functional
# Procedure, shortened: (§2)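 Washed in Ca2+-containing binding buffer, then stained 15 min at room temperature in the dark with Annexin V-FITC and propidium iodide (PI at half the kit-recommended level). Read at once by flow cytometry with a 488 nm laser, ≥10,000 cells. Debris excluded; quadrants viable, early apoptotic, late apoptotic/necrotic, necrotic. Three independent experiments.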
# [4] = Cytotoxicity against human K562-Tax cells assessed as inhibition of cell growth incubated for 72 hrs by MTS assay; format: functional, cell-based
# Procedure, shortened: (§3)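 MTS assay on eight human cancer lines and two non-tumour fibroblast lines. IC50 is the concentration that inhibits cell growth by 50 %. SD typically up to 15 % of the mean.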
# [5] = tested on: CCRF-CEM; assay: Induction of apoptosis in human CCRF-CEM cells assessed as late apoptotic cells at 1 times IC50 incubated for 24 hrs by Annexin V-FITC and PI staining based flow cytometric analysis (reference value: 0.4 %); format: functional; procedure, shortened: as §2
# [6] = tested on: HCT-116; assay: Cytotoxicity against human HCT-116 cells assessed as inhibition of cell growth incubated for 72 hrs by MTS assay; format: functional, cell-based; settings: HCT-116, 72 h; procedure, shortened: as §3
# [7] = tested on: CCRF-CEM; assay: Induction of apoptosis in human CCRF-CEM cells assessed as downregulation of caspase-3 expression at 5 times IC50 incubated for 24 hrs by Western blotting analysis; format: functional, cell-based; procedure, shortened: as §1
# [8] = Metabolic stability in human liver microsomes assessed as parent compound remaining at 2 uM incubated for 15 mins in presence of NADPH by RF-MS analysis; format: ADME, Microsome; settings: read-out: Stability
# Procedure, shortened: (§4)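 Human plasma stability, plasma protein binding and liver microsome stability, each run in triplicate. Error deviations below 10 %.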
# [9] = tested on: CCRF-CEM; assay: Induction of apoptosis in human CCRF-CEM cells assessed as downregulation of BCL-XL expression at 5 times IC50 incubated for 24 hrs by Western blotting analysis; format: functional, cell-based; procedure, shortened: as §1
# [10] = tested on: CCRF-CEM; assay: Induction of apoptosis in human CCRF-CEM cells assessed as early apoptotic cells at 5 times IC50 incubated for 24 hrs by Annexin V-FITC and PI staining based flow cytometric analysis (reference value: 2.1 %); format: functional; procedure, shortened: as §2
# [11] = Stability in human plasma assessed as compound remaining at 2 uM incubated for 30 mins by RF-MS analysis; format: ADME, cell-free; settings: read-out: Stability; procedure, shortened: as §4
# [12] = Cytotoxicity against human MRC5 cells assessed as inhibition of cell growth incubated for 72 hrs by MTS assay; format: toxicity, cell-based; procedure, shortened: as §3
# [13] = tested on: A549; assay: Cytotoxicity against human A549 cells assessed as inhibition of cell growth incubated for 72 hrs by MTS assay; format: functional, cell-based; settings: A549, 72 h; procedure, shortened: as §3
# [14] = tested on: CCRF-CEM; assay: Cytotoxicity against human CCRF-CEM cells assessed as inhibition of cell growth incubated for 72 hrs by MTS assay; format: functional, cell-based; procedure, shortened: as §3
# [15] = tested on: Mitochondrial membrane; assay: Induction of mitochondrial membrane potential depolarization in human CCRF-CEM cells assessed as fold increase in fluorescence intensity at 5 times IC50 incubated for 24 hrs by JC-1 staining based flow cytometry; format: cell membranes
# [16] = tested on: CCRF-CEM; assay: Induction of cell cycle arrest in human CCRF-CEM cells assessed as increase in accumulation of G0/G1 phase at 5 times IC50 incubated for 24 hrs by RNase/PI staining based flow cytometry; format: functional
# Procedure, shortened: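 Propidium iodide staining and flow cytometry with a 488 nm laser, ≥10,000 intact cells. Phase proportions compared with untreated cells; SEM of three independent experiments.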
# [17] = tested on: CCRF-CEM; assay: Inhibition of RNA synthesis in human CCRF-CEM cells at 1 times IC50 incubated for 24 hrs by BrU incorporation based flow cytometry; format: functional
# Procedure, shortened: (§5)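 Fixed in 1 % paraformaldehyde/0.05 % NP-40 (15 min at room temperature, then 4 °C overnight). Stained with cross-reacting anti-BrdU plus FITC secondary (45 min each), then PI/RNase A. Flow cytometry; % BrU-positive cells.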
# [18] = Cytotoxicity against human BJ cells assessed as inhibition of cell growth incubated for 72 hrs by MTS assay; format: toxicity, cell-based; procedure, shortened: as §3
# [19] = tested on: CCRF-CEM; assay: Inhibition of DNA synthesis in human CCRF-CEM cells at 1 times IC50 incubated for 24 hrs by BrdU incorporation based flow cytometry; format: functional
# Procedure, shortened: (§6)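 Fixed in ice-cold 70 % ethanol, DNA denatured in 2 M HCl for 30 min, neutralised with borax. Stained with anti-BrdU plus FITC secondary, then PI/RNase A for 1 h. Flow cytometry; % BrdU-positive cells.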
# [20] = tested on: CEM-DNR; assay: Cytotoxicity against human CEM-DNR cells assessed as inhibition of cell growth incubated for 72 hrs by MTS assay; format: functional, cell-based; procedure, shortened: as §3
# [21] = tested on: CCRF-CEM; assay: Induction of apoptosis in human CCRF-CEM cells assessed as upregulation of BID expression at 1 to 5 times IC50 incubated for 24 hrs by Western blotting analysis; format: functional, cell-based; procedure, shortened: as §1
# [22] = tested on: CCRF-CEM; assay: Induction of apoptosis in human CCRF-CEM cells assessed as necrotic cells at 1 times IC50 incubated for 24 hrs by Annexin V-FITC and PI staining based flow cytometric analysis (reference value: 0.4 %); format: functional; procedure, shortened: as §2
# [23] = tested on: CCRF-CEM; assay: Induction of apoptosis in human CCRF-CEM cells assessed as viable cells at 1 times IC50 incubated for 24 hrs by Annexin V-FITC and PI staining based flow cytometric analysis (reference value: 97.4 %); format: functional; procedure, shortened: as §2
# [24] = tested on: CCRF-CEM; assay: Induction of cell cycle arrest in human CCRF-CEM cells assessed as downregulation of total STAT3 expression at 5 times IC50 incubated for 24 hrs by Western blotting analysis; format: functional, cell-based; procedure, shortened: as §1
# [25] = Metabolic stability in human liver microsomes assessed as parent compound remaining at 2 uM incubated for 60 mins in presence of NADPH by RF-MS analysis; format: ADME, Microsome; settings: read-out: Stability; procedure, shortened: as §4
# [26] = tested on: CCRF-CEM; assay: Inhibition of DNA synthesis in human CCRF-CEM cells at 5 times IC50 incubated for 24 hrs by BrdU incorporation based flow cytometry; format: functional; procedure, shortened: as §6
# [27] = tested on: CCRF-CEM; assay: Induction of apoptosis in human CCRF-CEM cells assessed as viable cells at 5 times IC50 incubated for 24 hrs by Annexin V-FITC and PI staining based flow cytometric analysis (reference value: 97.4 %); format: functional; procedure, shortened: as §2
# [28] = Stability in human plasma assessed as compound remaining at 2 uM incubated for 60 mins by RF-MS analysis; format: ADME, cell-free; settings: read-out: Stability; procedure, shortened: as §4
# [29] = tested on: CCRF-CEM; assay: Inhibition of RNA synthesis in human CCRF-CEM cells at 5 times IC50 incubated for 24 hrs by BrU incorporation based flow cytometry; format: functional; procedure, shortened: as §5
# [30] = tested on: CCRF-CEM; assay: Induction of cell cycle arrest in human CCRF-CEM cells assessed as downregulation of total AKT expression at 5 times IC50 incubated for 24 hrs by Western blotting analysis; format: functional, cell-based; procedure, shortened: as §1
# [31] = tested on: CCRF-CEM; assay: Induction of apoptosis in human CCRF-CEM cells assessed as late apoptotic cells at 5 times IC50 incubated for 24 hrs by Annexin V-FITC and PI staining based flow cytometric analysis (reference value: 0.4 %); format: functional; procedure, shortened: as §2
# [32] = tested on: CCRF-CEM; assay: Induction of cell cycle arrest in human CCRF-CEM cells assessed as downregulation of Cyclin D expression at 5 times IC50 incubated for 24 hrs by Western blotting analysis; format: functional, cell-based; procedure, shortened: as §1
# [33] = Stability in human plasma assessed as compound remaining at 2 uM incubated for 15 mins by RF-MS analysis; format: ADME, cell-free; settings: read-out: Stability; procedure, shortened: as §4
# [34] = Stability in human plasma assessed as compound remaining at 2 uM incubated for 120 mins by RF-MS analysis; format: ADME, cell-free; settings: read-out: Stability; procedure, shortened: as §4
# [35] = tested on: K562; assay: Cytotoxicity against human K562 cells assessed as inhibition of cell growth incubated for 72 hrs by MTS assay; format: functional, cell-based; settings: K562, 72 h; procedure, shortened: as §3
# [36] = tested on: HCT 116 TP53(-/-); assay: Cytotoxicity against human HCT116-p53-null cells assessed as inhibition of cell growth incubated for 72 hrs by MTS assay; format: functional, cell-based; procedure, shortened: as §3
# [37] = tested on: CCRF-CEM; assay: Induction of apoptosis in human CCRF-CEM cells assessed as early apoptotic cells at 1 times IC50 incubated for 24 hrs by Annexin V-FITC and PI staining based flow cytometric analysis (reference value: 2.1 %); format: functional; procedure, shortened: as §2
# [38] = Plasma protein binding in human assessed as fraction bound at 10 uM incubated for 4 hrs by rapid equilibrium dialysis based RF-MS analysis; format: ADME, cell-free; settings: read-out: PPB (converted); procedure, shortened: as §4
# [39] = tested on: CCRF-CEM; assay: Induction of apoptosis in human CCRF-CEM cells assessed as upregulation of BIM expression at 1 to 5 times IC50 incubated for 24 hrs by Western blotting analysis; format: functional, cell-based; procedure, shortened: as §1
# [40] = tested on: U2OS; assay: Cytotoxicity against human U2OS cells assessed as inhibition of cell growth incubated for 72 hrs by MTS assay; format: functional, cell-based; procedure, shortened: as §3
# [41] = Metabolic stability in human liver microsomes assessed as parent compound remaining at 2 uM incubated for 30 mins in presence of NADPH by RF-MS analysis; format: ADME, Microsome; settings: read-out: Stability; procedure, shortened: as §4
compound,measurement,setting,value
CC1(C)[C@@H](O)CC[C@]2(C)[C@H]3CC[C@@H]4[C@H]5[C@H](c6cc7c(c(-c8ccccc8)c6)C(=O)N(c6ccc(N)cc6)C7=O)CC[C@]5(C(=O)O)CC[C@@]4(C)[C@]3(C)CC[C@@H]12,Activity,[1],Dose-dependent-effect
same,Activity,[2],Active
same,Activity,[3],0%
same,IC50,[4],4.34 µM
same,Activity,[5],2.8%
same,IC50,[6],12 µM
same,Activity,[7],Active
same,"remaining at 0.25 h, 2 µM",[8],100%
same,Activity,[9],Active
same,Activity,[10],7.8%
same,"remaining at 0.5 h, 2 µM",[11],92%
same,IC50 at 72 h,[12],19.4 µM
same,IC50,[13],21 µM
same,IC50,[14],4.09 µM
same,fold change (FC),[15],> 20
same,Activity,[16],Active
same,inhibition (INH),[17],24%
same,IC50 at 72 h,[18],40.6 µM
same,inhibition (INH),[19],30%
same,IC50,[20],6.29 µM
same,Activity,[21],Active
same,Activity,[22],0%
same,Activity,[23],92.4%
same,Activity,[24],Active
same,"remaining at 1 h, 2 µM",[25],97%
same,inhibition (INH),[26],13.6%
same,Activity,[27],87.5%
same,"remaining at 1 h, 2 µM",[28],93%
same,inhibition (INH),[29],45.4%
same,Activity,[30],Active; Slight Activity Observed
same,Activity,[31],4.7%
same,Activity,[32],Active
same,"remaining at 0.25 h, 2 µM",[33],106%
same,"remaining at 2 h, 2 µM",[34],89%
same,IC50,[35],20.9 µM
same,IC50,[36],17.1 µM
same,Activity,[37],4.8%
same,"fraction unbound at 4 h, 10 µM",[38],0.37
same,Activity,[39],Active
same,IC50,[40],15.6 µM
same,"remaining at 0.5 h, 2 µM",[41],102%
